Source: PubChem BioAssay
Calls of active or inactive are those of the source.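 Rule for the calls, unless noted: active = fluorescence slope higher than the sample average by over 3 SD (cut at about -0.22 in these data, passing the limit was not always enough); inactive = the rest.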

How the values were obtained:
[1] = inhibitors of TNFa-induced NFkB p65 translocation, primary screen, imaging, HUVEC, MLSMR starter and 10KST1 sets (AID 438;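 active = inhibition above 20% together with a positive visual image hit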;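 note: compound added about 3h40 before a 20 min TNFalpha stimulation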;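 for inhibition: signal is the nuclear over cytoplasmic p65 intensity ratio per well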); details: HUVEC TNFa-induced p65 nuclear translocation; cell count: measured here: nuclei count (cytotoxicity indicator), at 2.08 µM; inhibition: at 2 µM, stronger effect = higher value, 0% TNFa-plus-vehicle, 100% no-TNFa wells
[2] = endothelial E-selectin expression blockers – imaging, HUVEC, immunofluorescence, MLSMR starter and 10KST1 sets, primary screen (AID 487;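 active = visually confirmed hit in the image check and inhibition above 20%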;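 for inhibition: signal is fraction of cell area covered by stained E-selectin grains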;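 for nuclei count: 100% = median nuclei count of all wells on the same plate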); details: HUVEC TNFalpha-induced E-selectin immunofluorescence imaging, at 2 µM; inhibition: stronger effect = higher value; nuclei count: measured here: cell number, toxicity
[3] = Primary imaging screen for DUSP6 inhibitors that restore phospho-Erk in transfected HeLa cells, chemical complementation (AID 609;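 active = compounds giving at least 50% inhibition in the cell-based MKP-3 phosphatase rescue imaging test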;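 for inhibition: phospho-Erk level distribution per well compared with pooled transfected vehicle control wells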); details: HeLa MKP-3 transfected, phospho-Erk imaging KS statistic, at 10 µM, cells stimulated with TPA for 15 min
[4] = target: Dual specificity protein phosphatase 6 (Homo sapiens) (UniProt Q16828); assay: as above; details: HeLa MKP-3 transfected, phospho-Erk imaging KS statistic; at 10 µM; stronger effect = higher value; cells stimulated with TPA for 15 min
[5] = target: Voltage-gated potassium channel subunit beta-2 (Rattus norvegicus) (UniProt P62483); assay: inhibitors of rat Kvbeta2 reductase activity – biochemical, NADPH fluorescence, primary screen (AID 622); details: recombinant KvBeta, 4-cyanobenzaldehyde reduction, at 10 µM, stronger effect = higher value;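 note: slope of raw intensity against log time taken from 70 to 1610 s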
[6] = target: Voltage-gated potassium channel subunit beta-2 (Rattus norvegicus) (UniProt P62483); assay: enhancers of rat Kvbeta2 NADPH turnover – biochemical, NADPH fluorescence, primary screen (AID 623;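 active = NADPH fluorescence slope more negative than the mean of all samples by about 3 SD, 99.7% confidence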;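 note: fluorescence intensity change per second fitted from 20 to 320 s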); details: Recombinant KvBeta, NADPH fluorescence decrease slope, 10 min; at 10 µM; stronger effect = lower value
[7] = target: Alpha-2C adrenergic receptor (Homo sapiens) (UniProt P18825); assay: compounds altering alpha2C-coupled GIRK flux – cell-based, HEK293 alpha2C/GIRK1/2, thallium flux, primary screen (AID 624;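 active = fluorescence slope after compound addition differing from the mean of all screened samples at 99.7% confidence, in either direction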;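 note: slope of fluorescence ratio to pre-addition baseline per second over 15 to 24 s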); details: thallium flux BTC fluorescence, at 10 µM, actives lie on both sides
[8] = inhibitors of larval lipid processing in zebrafish, primary screen, whole organism, PED6 fluorescence, gall bladder and intestine (AID 686;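 active = a full or partial loss of lipid-probe fluorescence in the fish gall bladder, intestine or both, judged by eye; inactive = no fluorescence loss, or compound toxic to the fish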;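 note: larvae 5 to 7 days old with five fish per well; signal comes from phospholipase A2 cleavage of quenched PED6 carried via bile; overnight exposure to compound and PED6 before scoring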); details: Zebrafish larvae PED6 lipid processing, fluorescence scoring; screened at 20 µM (by protocol)
Summary of the method: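 Doses: 20 µM single dose. Test system: live zebrafish larvae aged 5-7 days, whole organism. Quantity: five larvae per well. Measured by: By-eye fluorescence microscopy. Reagent: ingested quenched lipid PED6 at 100 nM. Read-out: visual per-well fluorescence inhibition score. Times: overnight exposure of larvae to compound plus PED6.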

[9] = loss of swimming-algae plug formation – whole organism, Chlamydomonas reinhardtii, WT vs cilia-less mutant, absorbance, 96-well, primary screen (AID 463189;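 active = inhibition at or above 50% relative to wild type and mutant plate controls; inactive = inhibition below 50%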;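 note: 0% = wild type cc124 cells in DMSO and 100% = ciliumless bld1 mutant cells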); details: Chlamydomonas reinhardtii gravitaxis, OD600 absorbance, 2 days; at 10 µM; stronger effect = higher value
[10] = measured here: cell density z-score
[11] = measured here: nuclear c-Myc green intensity z-score
[12] = measured here: nuclear pErk red intensity z-score, stronger effect = higher value

Chain of Voltage-gated potassium channel subunit beta-2 (Rattus norvegicus) (P62483 whole entry, looked up): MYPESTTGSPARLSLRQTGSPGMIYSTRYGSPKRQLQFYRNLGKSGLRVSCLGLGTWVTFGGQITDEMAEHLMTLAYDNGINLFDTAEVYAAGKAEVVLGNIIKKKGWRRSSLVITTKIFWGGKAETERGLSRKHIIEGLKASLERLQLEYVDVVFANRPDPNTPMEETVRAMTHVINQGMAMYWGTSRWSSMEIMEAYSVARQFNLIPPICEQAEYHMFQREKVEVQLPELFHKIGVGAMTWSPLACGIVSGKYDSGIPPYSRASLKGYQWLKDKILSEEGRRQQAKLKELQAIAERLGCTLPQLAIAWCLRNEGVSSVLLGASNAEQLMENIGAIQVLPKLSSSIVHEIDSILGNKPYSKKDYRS
Chain of Dual specificity protein phosphatase 6 (Homo sapiens) (Q16828 whole entry, looked up): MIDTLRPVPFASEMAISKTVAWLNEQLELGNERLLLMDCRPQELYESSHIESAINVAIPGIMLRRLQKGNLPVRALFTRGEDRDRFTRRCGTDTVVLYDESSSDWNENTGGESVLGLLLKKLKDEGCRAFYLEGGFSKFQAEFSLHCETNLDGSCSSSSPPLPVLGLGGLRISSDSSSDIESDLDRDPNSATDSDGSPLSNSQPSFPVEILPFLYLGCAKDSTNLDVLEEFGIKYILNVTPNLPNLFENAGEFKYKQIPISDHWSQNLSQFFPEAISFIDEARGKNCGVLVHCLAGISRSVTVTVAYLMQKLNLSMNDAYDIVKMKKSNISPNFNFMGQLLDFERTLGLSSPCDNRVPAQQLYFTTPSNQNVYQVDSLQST
Chain of Alpha-2C adrenergic receptor (Homo sapiens) (P18825 whole entry, looked up): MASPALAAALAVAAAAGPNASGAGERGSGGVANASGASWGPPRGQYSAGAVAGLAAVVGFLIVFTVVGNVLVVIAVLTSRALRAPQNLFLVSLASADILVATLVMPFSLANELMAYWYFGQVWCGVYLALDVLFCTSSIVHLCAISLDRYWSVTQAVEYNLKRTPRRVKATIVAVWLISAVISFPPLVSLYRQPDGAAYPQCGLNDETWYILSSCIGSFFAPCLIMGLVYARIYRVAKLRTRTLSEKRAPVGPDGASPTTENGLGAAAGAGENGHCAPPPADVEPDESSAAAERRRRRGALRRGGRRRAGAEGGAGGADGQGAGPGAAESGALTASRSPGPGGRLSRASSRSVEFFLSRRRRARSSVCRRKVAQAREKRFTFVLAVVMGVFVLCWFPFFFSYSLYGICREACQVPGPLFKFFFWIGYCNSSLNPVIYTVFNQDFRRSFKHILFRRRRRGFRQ

SMILES | cell count [1] | inhibition [1] | inhibition [2] | nuclei count [2] | z-score [3, 10] | z-score [3, 11] | z-score [3, 12] | inhibition [4] | fluorescence slope [5] | NADPH fluorescence slope [6] | slope [7] | outcome [8] | inhibition [9]
O=C(Oc1ccccc1N1C(=O)CCC1=O)c1ccco1 | 545 | 4.9% (inactive) | -119% (inactive) | 118% | 0.222 | -0.0545 | 0.413 | 3.5% (inactive) | -0.557 (inactive) | -6.4e-05 (inactive) | 0.0069 (inactive) | inactive | -13.9% (inactive)
COc1cc(-c2nn3c(C4CCCCC4)nnc3s2)cc(OC)c1OC | 535 | -28.6% (inactive) | -115% (inactive) | 167% | -1.15 | 0.143 | 1.4 | -7.86% (inactive) | -0.479 (inactive) | -0.000183 (inactive) | 0.00564 (inactive) | inactive | 12.1% (inactive)
O=C1[C@@H]2[C@H](C(=O)N1O)[C@H]1C=C[C@@H]2C1 | 468 | -1% (inactive) | -174% (inactive) | 209% | -1.39 | 1.02 | 0.777 | 1.04% (inactive) | -0.392 (inactive) | -1.7e-05 (inactive) | 0.00509 (inactive) | inactive | 2.48% (inactive)
CN1CCN(C(=O)CSc2nc(-c3cccs3)ccc2C#N)CC1 | 625 | -11.3% (inactive) | 21.9% (inactive) | 138% | -0.668 | -0.886 | -0.831 | 6.04% (inactive) | -0.299 (inactive) | -1.3e-05 (inactive) | 0.00609 (inactive) | inactive | 21.2% (inactive)
CCCCC1(C(=O)OCC)CC(CN2CCOCC2)OC1=O (stereo not drawn) | 448 | -21.5% (inactive) | -182% (inactive) | 167% | -1.27 | -1.52 | 2.46 | -8.95% (inactive) | -0.314 (inactive) | 1.1e-05 (inactive) | 0.00504 (inactive) | inactive | 3.54% (inactive)
Cn1c(=NCC(O)COc2ccccc2)sc2ccccc21 (stereo not drawn) | 482 | 7.1% (inactive) | -85.2% (inactive) | 167% | 0.424 | -0.57 | 0.805 | -8.95% (inactive) | -0.367 (inactive) | -3.8e-05 (inactive) | 0.00465 (inactive) | inactive | 16.2% (inactive)
CCOC(=O)c1c(C)n(C)c2ccc(OC)c(NC(=O)CN3CCCCC3)c12 | 343 | -2.7% (inactive) | -15% (inactive) | 132% | -1.53 | -1.22 | 2.07 | -6.59% (inactive) | -0.46 (inactive) | -0.000136 (inactive) | 0.00641 (inactive) | inactive | -10.1% (inactive)
N#CCCN(CCC#N)c1nnc(-c2ccccc2)s1 | 391 | -3.1% (inactive) | -60.9% (inactive) | 159% | 1.49 | 1.59 | -1.79 | 17% (inactive) | -0.384 (inactive) | -3.6e-05 (inactive) | 0.00496 (inactive) | inactive; toxic | 27.2% (inactive)
CC/C(C)=C1\SC(N2CCN(C(C)=O)CC2)=NC1=O | 475 | -8.5% (inactive) | -322% (inactive) | 208% | -0.503 | -0.13 | 0.531 | 4.37% (inactive) | -0.377 (inactive) | -3.8e-06 (inactive) | 0.00493 (inactive) | inactive | -1.03% (inactive)
COc1ccc(/C(O)=C2/C(=O)C(=O)N(CCCN(C)C)C2c2cccc(Cl)c2)cc1OC (stereo not drawn) | 382 | -1.1% (inactive) | -135% (inactive) | 155% | -1.5 | 0.328 | 0.495 | 3.66% (inactive) | -0.393 (inactive) | -5.4e-05 (inactive) | 0.00697 (inactive) | inactive | 0.268% (inactive)
Cc1nnc2n(-c3ccccc3)c(=O)c3c4c(sc3n12)COC(C(C)C)C4 (stereo not drawn) | 542 | -6.5% (inactive) | -106% (inactive) | 177% | -0.97 | 1.36 | -0.55 | -0.608% (inactive) | -0.357 (inactive) | -2.6e-05 (inactive) | 0.00506 (inactive) | inactive | -3.02% (inactive)
CC(=O)c1c(C(C)=O)c(C)n(NC(=O)c2ccncc2)c1C | 557 | 1.2% (inactive) | -2.4% (inactive) | 133% | 1.16 | -1.48 | 0.477 | 5.26% (inactive) | -0.305 (inactive) | 7.7e-06 (inactive) | 0.00487 (inactive) | inactive | 8.61% (inactive)
O=C(OCCN1CCOCC1)c1ccc(OCCN2CCOCC2)cc1 | 573 | -2.2% (inactive) | -54.5% (inactive) | 130% | -0.658 | 0.853 | 0.881 | 1.75% (inactive) | -0.555 (inactive) | -5.3e-05 (inactive) | 0.00568 (inactive) | inactive | 32.3% (inactive)
CCOC(=O)CCc1c(C)c(C#N)c2[nH]c3ccccc3n2c1=O | 536 | -1.4% (inactive) | -8.6% (inactive) | 82.5% | -0.186 | -0.0675 | -0.0374 | 15.9% (inactive) | -0.617 (inactive) | -3.7e-05 (inactive) | 0.00416 (inactive) | active; weak signal in gallbladder and intestine | 18.4% (inactive)
CCOC(=O)C1CCN(c2nc3ccccc3nc2C(C#N)C(=O)NCCc2ccccc2)CC1 (stereo not drawn) | 441 | 3.4% (inactive) | -167% (inactive) | 184% | 0.0297 | 0.625 | -0.588 | 13.2% (inactive) | -0.426 (inactive) | -6.6e-05 (inactive) | 0.00158 (inactive) | inactive | 13.3% (inactive)
Nc1nonc1-c1noc(N2CCOCC2)n1 | 306 | -10.9% (inactive) | -42.1% (inactive) | 106% | 0.592 | 0.125 | 0.227 | -12.3% (inactive) | -0.281 (inactive) | 1e-05 (inactive) | 0.00528 (inactive) | inactive | 17.1% (inactive)
CCCCCCn1cc(C(=O)O)c(=O)c2ccccc21 | 426 | -5.3% (inactive) | -95% (inactive) | 158% | -1.56 | 1.61 | 1.42 | -7.28% (inactive) | -0.402 (inactive) | -1.4e-06 (inactive) | 0.00525 (inactive) | inactive | -8.24% (inactive)
CCOC(=O)CC(=O)CSc1nc(N)c(C#N)c(-c2ccc(F)cc2)c1C#N | 650 | -5.7% (inactive) | 44% (inactive) | 167% | -1.03 | 0.96 | 2.1 | -7.28% (inactive) | -0.366 (inactive) | -6.3e-05 (inactive) | 0.00627 (inactive) | inactive | -14.2% (inactive)
Cc1c(/C(O)=C2\C(=O)C(=O)N(CCN(C)C)C2c2cccnc2)cnn1-c1ccccc1 (stereo not drawn) | 512 | -1.7% (inactive) | -140% (inactive) | 139% | 1.11 | -1.54 | 0.165 | -8.76% (inactive) | -0.564 (inactive) | -7.1e-05 (inactive) | 0.00465 (inactive) | inactive | -1.73% (inactive)
Cc1ccc2[nH]c3c(c2c1)CN(C(=O)CN1CCCc2ccccc21)CC3 | 557 | -8.1% (inactive) | -104% (inactive) | 142% | -0.606 | -1.61 | -0.633 | 2.92% (inactive) | -0.439 (inactive) | -7.1e-05 (inactive) | 0.00496 (inactive) | active; weak signal in gallbladder and intestine | 15.5% (inactive)
CN1CCC2(CC1)C1CN(C)CC=C1C(C#N)=C(N)C2(C#N)C#N (stereo not drawn) | 542 | -8.9% (inactive) | -165% (inactive) | 198% | -1.09 | 0.771 | 1.17 | 2.46% (inactive) | -0.349 (inactive) | -8.7e-06 (inactive) | 0.0029 (inactive) | inactive | 11.5% (inactive)
C=C1c2cc(OC)ccc2NC(=O)N1CC | 611 | 0.3% (inactive) | -36.5% (inactive) | 127% | 0.269 | 0.973 | -0.0863 | -4.7% (inactive) | -0.452 (inactive) | -0.0002 (inactive) | 0.00447 (inactive) | inactive | 5.59% (inactive)
O=C(Nc1nc(=O)c2ccccc2s1)c1ccccc1 | 647 | 5.5% (inactive) | -58.7% (inactive) | 158% | 0.159 | -0.389 | 0.0783 | 9.61% (inactive) | -0.505 (inactive) | -4.5e-05 (inactive) | 0.00905 (active) | inactive | 13.1% (inactive)
CCCCOc1ccc(C)cc1CN(CCO)CCO | 552 | -8% (inactive) | -87% (inactive) | 111% | -1.69 | -0.122 | -1.5 | 1.9e-07% (inactive) | -0.506 (inactive) | -1.2e-05 (inactive) | 0.0065 (inactive) | inactive | -2.14% (inactive)
c1ccc(N2CCN(c3nc(-c4ccccn4)nc4ccccc34)CC2)cc1 | 493 | -5.1% (inactive) | 22.4% (inactive) | 86.2% | -1.22 | 1.7 | 1.08 | -5.26% (inactive) | -0.413 (inactive) | -7.9e-05 (inactive) | 0.0043 (inactive) | inactive | 106% (active)
O=C(NCc1ccco1)c1cnn2c1NC(c1ccccc1)CC2C(F)(F)F (stereo not drawn) | 479 | -5.5% (inactive) | -25.8% (inactive) | 107% | -0.862 | 0.861 | -0.0535 | -2.07% (inactive) | -0.53 (inactive) | -4e-05 (inactive) | 0.0056 (inactive) | inactive | -7.85% (inactive)
